pIC50: −log10 of the molar value.
Assays:
Assay type in all cases: cell-based
[1] = target: T1, NADPH oxidase 4 (Homo sapiens) (UniProt Q9NPH5); assay: Inhibition of NOX4 expressed in HEK293 FS cells at 10 uM assessed as H2O2 production by H2O2/Tyr/LPO assay
T1 sequence (whole entry): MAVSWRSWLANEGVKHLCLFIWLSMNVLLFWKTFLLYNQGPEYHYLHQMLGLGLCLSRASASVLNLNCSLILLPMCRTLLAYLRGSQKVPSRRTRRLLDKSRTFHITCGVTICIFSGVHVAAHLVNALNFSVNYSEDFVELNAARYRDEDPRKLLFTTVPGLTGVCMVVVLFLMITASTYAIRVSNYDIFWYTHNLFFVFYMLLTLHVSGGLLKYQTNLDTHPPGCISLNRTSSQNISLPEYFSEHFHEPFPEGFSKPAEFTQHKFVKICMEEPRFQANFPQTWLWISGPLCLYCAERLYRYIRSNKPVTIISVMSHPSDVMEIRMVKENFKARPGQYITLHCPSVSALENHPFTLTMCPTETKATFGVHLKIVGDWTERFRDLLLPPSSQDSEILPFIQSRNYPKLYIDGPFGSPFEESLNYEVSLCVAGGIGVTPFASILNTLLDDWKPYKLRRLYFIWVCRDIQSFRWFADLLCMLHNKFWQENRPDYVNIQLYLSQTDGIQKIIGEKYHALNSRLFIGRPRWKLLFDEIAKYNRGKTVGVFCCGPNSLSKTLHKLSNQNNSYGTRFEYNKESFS
In short: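 Primary screen at 10 μM in the H2O2/Tyr/LPO cellular assay. HEK 293 FS cells overexpress NOX4. The LPO enzyme forms fluorescent o,o'-dityrosine from L-tyrosine and H2O2, detected by spectrofluorometric plate reader. Inhibition expressed relative to DPI.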

[2] = target: T1, NADPH oxidase 4 (Homo sapiens); assay: Inhibition of NOX4 expressed in HEK293 FS cells at 10 uM assessed as H2O2 production by H2O2/Tyr/LPO assay substituted with 3 uM H2O2; settings: values are per cent of control
In short: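 Redox-activity counter-screen: transfected cells replaced by 3 μM H2O2 in the H2O2/Tyr/LPO read-out (LPO plus L-tyrosine giving fluorescent dityrosine). Compounds at 10 μM final, to detect breakdown of H2O2 independent of NOX4.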

NADPH oxidase 4 = target: T2, NADPH oxidase 4 (Homo sapiens, UniProt Q9NPH5); assay: Inhibition of NOX4 expressed in HEK293 FS cells assessed as H2O2 production by H2O2/Tyr/LPO assay
T2 sequence (Q9NPH5 whole entry): T1 sequence (whole entry)
In short: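 Cell-based H2O2/Tyr/LPO assay in free-style HEK 293 F cells transfected to overexpress constitutively H2O2-producing NOX4. NOX4-generated H2O2 drives LPO conversion of L-tyrosine to fluorescent o,o'-dityrosine, read on a spectrofluorometric plate reader. IC50 estimated from an eight-point curve, 1/2 dilution series from 10 to 0.078 μM.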

[3] = Cytotoxicity against human free style HEK293 cells after 72 hrs; settings: FreeStyle HEK293 cells
In short: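 Luminescent cell viability kit read-out; cells exposed to 10 μM compound for 72 h. Values expressed as percentage of live cells.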

Row | Compound | inhibition [1] [%] | % inhibition of H2O2 signal (cell-free redox counter-screen) [2] [%] | pIC50 (NADPH oxidase 4) | cytotoxicity at 72 h [3] [%]
1 | COc1cc(O)cc2oc(-c3ccc(O)c(O)c3)c(O)c(=O)c12 | 100 | 3.17 | 6.13 | 121
2 | O=c1c(O)c(-c2ccc(O)cc2)oc2cc(O)cc(O)c12 [KAEMPFEROL] | 105 | 2.09 | 5.92 | 119
3 | O=c1c2cc(O)c(O)cc2c2cc(O)c(O)cc2n1Cc1cccc([N+](=O)[O-])c1 | 101 | -4.9 | 6.59 | 112
4 | O=C1Nc2ccc([N+](=O)[O-])cc2/C1=C/c1ccc(O)c(O)c1 | 102 | 0.39 | 5.95 | 123
5 | O=c1c(O[C@H]2O[C@H](CO)[C@@H](O)[C@H](O)[C@H]2O)c(-c2ccc(O)c(O)c2)oc2cc(O)cc(O)c12 [MIQUELIANIN] | 105 | -1.86 | – | –
6 | O=c1c2cc(O)c(O)cc2c2cc(O)c(O)cc2n1Cc1ccc([N+](=O)[O-])cc1 | 93 | -6.11 | 5.80 | 108
7 | COc1cc(/C=C2\C(=O)Nc3ccc(NC(C)=O)cc32)ccc1O | 104 | -5.16 | 5.85 | 112
8 | C=CCN(CC=C)C(=S)/N=C1\C(=O)Nc2cc(C)c(O)c(C)c21 | 100 | – | – | –
9 | COc1cc(O)c2c(=O)c(OC)c(-c3ccc(O)c(O)c3)oc2c1 | 88 | – | 5.99 | –
10 | CC(C)c1cc(/C=C2\C(=O)Nc3ccccc32)cc(C(C)C)c1O | 102 | -0.88 | 6.20 | 18.7
11 | O=C(N/N=C/c1cccc(O)c1O)C(=O)N/N=C/c1cccc(O)c1O | 103 | -4.58 | 6.04 | 67.2
12 | O=c1c2cc(O)c(O)cc2c2cc(O)c(O)cc2n1Cc1ccccc1S(=O)(=O)c1ccccc1 | 95 | -1.05 | 5.80 | 113
13 | O=c1cc(-c2ccc(O)cc2)oc2cc(O)cc(O)c12 [APIGENIN] | 105 | -1.2 | 5.95 | 108
14 | Nc1cccc(Nc2ncnc3c2sc2ccc(N)cc23)c1 | 98 | 17.9 | 6.62 | 106
15 | O=c1cc(-c2ccc(O)c(O)c2)oc2cc(O)cc(O)c12 [LUTEOLIN] | 106 | – | 6.07 | 110
16 | O=C(O)c1cc(NCc2ccccc2O)ccc1O | 89 | 5.35 | 6.02 | 102
17 | O=C(O)c1cc(NCc2cc(O)ccc2O)ccc1O [LAVENDUSTIN C] | 82 | 72.4 | 5.87 | 88.7
18 | COC(=O)c1cc(NCc2ccccc2O)ccc1O | 91 | 3.83 | 5.90 | 106
19 | N#Cc1ccccc1Cn1c(=O)c2cc(O)c(O)cc2c2cc(O)c(O)cc21 | 97 | 4.8 | 6.23 | 108
20 | O=C(N/N=C/c1ccc(O)c(O)c1)C(=O)N/N=C/c1ccc(O)c(O)c1 | 105 | 7.6 | 5.94 | 99.5
21 | Nc1ccc(Nc2ncnc3c2sc2ccc(N)cc23)cc1 | 101 | -2.78 | 5.97 | 60.5
22 | COc1cc(CCNC(=O)C(=O)Nc2cccc(N)c2)ccc1O | 104 | -3.3 | 5.89 | 82.4
23 | C=CCN(CC=C)C(=S)N=C1C(=O)Nc2cc(C)c(O)c(C)c21 | – | – | 6.00 | 97.8
24 | O=C(NCCc1ccc(O)c(O)c1)C(=O)Nc1cccc([N+](=O)[O-])c1 | 104 | -3.5 | 5.79 | 74.9
25 | O=c1c2cc(O)c(O)cc2c2cc(O)c(O)cc2n1Cc1cc([N+](=O)[O-])ccc1O | 104 | -4.8 | 6.77 | 90.6
26 | O=c1c(O)c(-c2ccc(O)c(O)c2)oc2cc(O)cc(O)c12 [QUERCETIN] | 94 | – | 6.17 | 102

Source: ChEMBL document CHEMBL1240523, “Small-molecule inhibitors of NADPH oxidase 4” (J Med Chem, 2010)
